Source: ChEMBL document CHEMBL3259774, “Antimycobacterial activity of chiral aminoalcohols with camphane scaffold” (Eur J Med Chem, 2014)
Values after ≈ are worked out from the molar mass of the structure shown. Structures can show the parent of a compound that is named as a salt.

Experiments:
[1] = system: Mycobacterium tuberculosis; assay: Antimycobacterial activity against Mycobacterium tuberculosis H37Rv assessed as growth inhibition after 45 days; type: functional
Outline: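 Canetti proportion method on Löwenstein–Jensen egg medium. Each compound was added as a sterile DMSO suspension/solution before coagulation (30 min at 85 °C) and tested at five concentrations. Tubes were inoculated with 10⁵ cells/ml and incubated 45 days at 37 °C. Colony counts were expressed as percent of drug-free control. MIC is the lowest concentration giving complete inhibition (0% growth).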

[2] = system: HEK-293T; assay: Cytotoxicity against HEK293T cells after 72 hrs by MTT assay; type: cell-based; settings: Homo sapiens
Outline: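 HEK 293T cells grown in RPMI-1640 with 10% heat-inactivated foetal calf serum and 2 mM L-glutamine, 37 °C, 5% CO2. Cells seeded at […] cells/ml, grown 24 h, then exposed 72 h to compounds serially diluted from fresh DMSO stocks (final DMSO ≤0.5%), ≥8 wells per concentration. MTT added for 4 h at 37 °C, formazan dissolved in 5% HCOOH/2-propanol, read at 580 nm. Survival expressed as % of untreated control; IC50 from sigmoidal curve fit.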

| SMILES | MIC [1] | IC50 [2] |
| --- | --- | --- |
| CC1(C)[C@@H]2CC[C@@]1([C@H](O)CN1CCN(c3ccccc3F)CC1)C(=O)C2 | 0.28 µM (≈ 0.101 µg/mL) | 120 µM |
| CC(C)N(C[C@H](O)[C@]12CC[C@H](CC1=O)C2(C)C)C(C)C | 0.37 µM (≈ 0.104 µg/mL) | 166 µM |
| CC(C)N(C[C@@H](O)[C@]12CC[C@H](CC1=O)C2(C)C)C(C)C | 10.7 µM (≈ 3 µg/mL) | – |
| CC1(C)[C@@H]2CC[C@@]1([C@@H](O)CN1CCCC1)C(=O)C2 | 19.9 µM (≈ 5 µg/mL) | – |
| CC1(C)[C@@H]2CC[C@@]1([C@@H](O)CN1CCCCC1)C(=O)C2 | 0.38 µM (≈ 0.101 µg/mL) | 143 µM |
| CC1(C)[C@@H]2CC[C@@]1([C@H](O)CN1CCCCC1)C(=O)C2 | 18.8 µM (≈ 5 µg/mL) | – |
| CC1CCN(C[C@H](O)[C@]23CC[C@H](CC2=O)C3(C)C)CC1 | 0.72 µM (≈ 0.201 µg/mL) | 158 µM |
| CC1CCN(C[C@@H](O)[C@]23CC[C@H](CC2=O)C3(C)C)CC1 | 0.36 µM (≈ 0.101 µg/mL) | 169 µM |
| CN1CCN(C[C@H](O)[C@]23CC[C@H](CC2=O)C3(C)C)CC1 | 17.8 µM (≈ 5 µg/mL) | – |
| CN1CCN(C[C@@H](O)[C@]23CC[C@H](CC2=O)C3(C)C)CC1 | 17.8 µM (≈ 5 µg/mL) | – |
| CC1(C)[C@@H]2CC[C@@]1([C@@H](O)CN1CCN(c3ccccc3)CC1)C(=O)C2 | 14.6 µM (≈ 5 µg/mL) | – |
| CC1(C)[C@@H]2CC[C@@]1([C@H](O)CN1CCN(c3ccccc3)CC1)C(=O)C2 | 14.6 µM (≈ 5 µg/mL) | – |
| CC1(C)[C@@H]2CC[C@@]1([C@@H](O)CN1CCN(c3ccccc3F)CC1)C(=O)C2 | 0.28 µM (≈ 0.101 µg/mL) | 129 µM |
| CC1(C)[C@@H]2CC[C@@]1([C@@H](O)CN1CCN(c3ccc(F)cc3)CC1)C(=O)C2 | 0.28 µM (≈ 0.101 µg/mL) | 82.2 µM |
| CC1(C)[C@@H]2CC[C@@]1([C@H](O)CN1CCN(c3ccc(F)cc3)CC1)C(=O)C2 | 0.28 µM (≈ 0.101 µg/mL) | 65.1 µM |
| CC1(C)[C@@H]2CC[C@@]1([C@@H](O)CN1CCN(c3ccc(Cl)cc3)CC1)C(=O)C2 | 7.96 µM (≈ 3 µg/mL) | 8.6 µM |
| CC1(C)[C@@H]2CC[C@@]1([C@H](O)CN1CCN(c3ccc(Cl)cc3)CC1)C(=O)C2 | 0.27 µM (≈ 0.102 µg/mL) | 9.2 µM |
| CC1(C)[C@@H]2CC[C@@]1([C@@H](O)CN1CCOCC1)C(=O)C2 | 0.37 µM (≈ 0.0989 µg/mL) | > 200 µM |
| CC1(C)[C@@H]2CC[C@@]1([C@H](O)CN1CCOCC1)C(=O)C2 | 18.7 µM (≈ 5 µg/mL) | – |
| CC1(C)[C@@H]2CC[C@@]1([C@@H](O)CN1CCSCC1)C(=O)C2 | 17.6 µM (≈ 5 µg/mL) | – |
| CC1(C)[C@@H]2CC[C@@]1([C@H](O)CN1CCSCC1)C(=O)C2 | 17.6 µM (≈ 5 µg/mL) | – |
| CC[C@@H](CO)NCCN[C@@H](CC)CO [ETHAMBUTOL HYDROCHLORIDE] | 7.22 µM | – |
